Experimental data gathered from unrelated publications.
Protocols differ between the studies behind these lines.
Target: Calcium/calmodulin-dependent protein kinase kinase 1 (CAMKK1, Homo sapiens, UniProt Q8N5S9)

| SMILES | read-out | method | concentration | remaining binding |
| --- | --- | --- | --- | --- |
| Cc1nc(C2CCN(C(=O)c3ccc(OC(F)(F)F)cc3N)CC2)c2ncc(N3CCN(C)CC3)cc2n1 | cell-free assay | competition with immobilised ligand | 1 µM | 100% |
| N[C@H]1CCN(c2nccc(-c3cnn4ncccc34)n2)C1 | binding | – | 1 µM | 100% |
| CCN1CCN(Cc2ccc(C(=O)Nc3ccc(C)c(Oc4ccc5c(c4)CC(=O)N5)c3)cc2C(F)(F)F)CC1 | binding | competition with immobilised ligand | 1 µM | 100% |
| CO[C@H]1CC[C@H](CNc2ccc(S(=O)(=O)NC(=O)c3ccc(N4CCN(CC5=C(c6ccc(Cl)cc6)CC(C)(C)CC5)CC4)cc3Oc3cnc4[nH]ccc4c3)cc2[N+](=O)[O-])CC1 | cell-free assay | competition with immobilised ligand | 1 µM | 83% |
| Nc1ncc2c(n1)-c1c([nH]c3ccc(C#CC4CC4)cc13)CCCC2 | binding | competition with immobilised ligand | 1 µM | 98% |
| O=C(c1ccc(Nc2ncc(Cl)c(-c3ccc(Cl)s3)n2)cc1)N1CCC(N2CCCC2)CC1 | binding | competition with immobilised ligand | 1 µM | 86% |
| FC(F)(F)Oc1cccc(-c2cnc3ccc(-c4ccncc4)nn23)c1 | cell-free assay | competition with immobilised ligand | 5 µM | 43% |
| C[C@H]1CCN(c2nccc(-c3cnn4ncccc34)n2)C1 | binding | – | 1 µM | 91% |
| CC(=O)Nc1c(C(C)=O)c(=O)n(C)c2nc(-c3ccc(Cl)cc3Cl)c(-c3ccc(Cl)cc3)cc12 | cell-free assay | competition with immobilised ligand | 1 µM | 100% |
| O=C(c1ccc(Nc2nccc(-c3cc4ccccc4s3)n2)cc1)N1CCC(N2CCCC2)CC1 | binding | competition with immobilised ligand | 1 µM | 93% |
| CC(=O)N1CCC(c2ccc(C(=O)NC(=N)N)cc2C(F)(F)F)CC1 | cell-free assay | competition with immobilised ligand | 1 µM | 100% |
| CN(C)c1nccc(-c2cnc3ncccn23)n1 | binding | – | 1 µM | 100% |
| Cc1cnc(Nc2ccc(C(=O)N3CCC(N4CCCC4)CC3)cc2)nc1-c1cc2ccccc2s1 | binding | competition with immobilised ligand | 1 µM | 79% |
| COc1cnc(Nc2cccc(S(N)(=O)=O)c2)nc1N1CCN(c2ccccc2)C(=O)C1 | binding | competition with immobilised ligand | 1 µM | 100% |
| O=C(Nc1c[nH]nc1C(=O)NC1CCNCC1)c1cc(F)cc(F)c1 | binding | competition with immobilised ligand | 1 µM | 90% |
| COc1cnc(Nc2cccc(S(N)(=O)=O)c2)nc1N1CCN(c2ccccc2)CC1 | binding | competition with immobilised ligand | 1 µM | 92% |
| O=C(Nc1cccnn1)N1CC(C/C=C/c2cncc(Oc3ccc(C(F)(F)F)cn3)n2)C1 | cell-free assay | competition with immobilised ligand | 1 µM | 100% |
| c1cnn2ncc(-c3ccnc(N4CCC45COC5)n3)c2c1 | binding | – | 1 µM | 97% |
| Cc1noc([C@H]2C[C@@H](c3ccc(C(F)(F)F)cc3)CN(C(=O)N3CCS(=O)(=O)C3)C2)n1 | cell-free assay | competition with immobilised ligand | 1 µM | 100% |
| CN(C)c1ncc(F)c(-c2cnn3ncccc23)n1 | binding | – | 1 µM | 90% |
| CNCc1ccccc1-c1csc([C@@H](C)Nc2nc(C)nc3cc(OC)c(OC)cc23)c1 | cell-free assay | competition with immobilised ligand | 1 µM | 100% |
| CN(c1nccc(-c2cnn3ncccc23)n1)C1CC1 | binding | – | 1 µM | 100% |
